Laboratory results taken from ChEMBL document CHEMBL3097989, “Antimicrobial activity of de novo designed cationic peptides against multi-resistant clinical isolates” (Eur J Med Chem, 2014).

Legend:
Klebsiella pneumoniae [1] = assay: Antibacterial activity against Klebsiella pneumoniae PFAV3 by microdilution test; format: functional
In short: (§1)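 MIC by standard broth microdilution following CLSI recommendations, in Mueller Hinton broth supplemented with Ca²⁺ (20-25mg/L) and Mg²⁺ (10-12.5mg/L); peptides tested against a panel of multi-resistant clinical isolates plus ATCC reference strains.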

[2] = tested on: Staphylococcus epidermidis; assay: Antibacterial activity against Staphylococcus epidermidis M2921 clinical isolate expressing mecA gene by microdilution test; format: functional
In short: (§2)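 MIC by standard broth microdilution following CLSI recommendations, in Mueller Hinton broth supplemented with Ca²⁺ (20-25 mg/L) and Mg²⁺ (10-12.5 mg/L); ATCC reference strains included in the panel.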

Escherichia coli [3] = assay: Antibacterial activity against Escherichia coli M9884 by microdilution test; format: functional; in short: as §1
Pseudomonas aeruginosa [4] = assay: Antibacterial activity against Pseudomonas aeruginosa M7907 clinical isolate expressing blaPER gene by microdilution test; format: functional; in short: as §2
Staphylococcus aureus [5] = assay: Antibacterial activity against Staphylococcus aureus ATCC 29213 by microdilution test; format: functional; in short: as §2
Acinetobacter sp. [6] = assay: Antibacterial activity against Acinetobacter sp. M5277 clinical isolate expressing blaPER gene by microdilution test; format: functional; in short: as §1
Enterococcus faecalis [7] = assay: Antibacterial activity against Enterococcus faecalis ATCC 29212 by microdilution test; format: functional; in short: as §1
Klebsiella pneumoniae [8] = assay: Antibacterial activity against Klebsiella pneumoniae M9140 clinical isolate expressing blaCIT gene by microdilution test; format: functional; in short: as §1
Acinetobacter sp. [9] = assay: Antibacterial activity against Acinetobacter sp. M7978 clinical isolate expressing blaIMP-1 gene by microdilution test; format: functional; in short: as §1
Staphylococcus aureus [10] = assay: Antibacterial activity against Staphylococcus aureus P239 clinical isolate expressing ermC gene by microdilution test; format: functional; in short: as §2
Escherichia coli [11] = assay: Antibacterial activity against Escherichia coli PLCA1 clinical isolate expressing blaCTX-M-2 and blaTEM-1 gene by microdilution test; format: functional; in short: as §1
Acinetobacter sp. [12] = assay: Antibacterial activity against Acinetobacter sp. M5949 clinical isolate expressing blaOXA-23 and blaOXA-GVI gene by microdilution test; format: functional; in short: as §1
Klebsiella pneumoniae [13] = assay: Antibacterial activity against Klebsiella pneumoniae M1803 clinical isolate expressing blaPER-2, blaCTX-M-2, blaTEM-1, blaSHV and blaOXA-9 gene by microdilution test; format: functional; in short: as §1
Staphylococcus aureus [14] = assay: Antibacterial activity against Staphylococcus aureus P33 clinical isolate expressing msrA gene by microdilution test; format: functional; in short: as §2
Pseudomonas aeruginosa [15] = assay: Antibacterial activity against Pseudomonas aeruginosa ATCC 27853 by microdilution test; format: functional; in short: as §1
[16] = tested on: Staphylococcus saprophyticus; assay: Antibacterial activity against Staphylococcus saprophyticus M4070 clinical isolate expressing mecA gene by microdilution test; format: functional; in short: as §2
Enterococcus faecium [17] = assay: Antibacterial activity against Enterococcus faecium M2619 clinical isolate expressing vanB gene by microdilution test; format: functional; in short: as §1
Staphylococcus cohnii = assay: Antibacterial activity against Staphylococcus cohnii M6767 clinical isolate expressing mecA gene by microdilution test; format: functional; in short: as §2
Acinetobacter sp. [18] = assay: Antibacterial activity against Acinetobacter sp. M5282 clinical isolate expressing blaOXA-51 gene by microdilution test; format: functional; in short: as §1
Enterococcus faecalis [19] = assay: Antibacterial activity against Enterococcus faecalis M4992 clinical isolate expressing vanA gene by microdilution test; format: functional; in short: as §1
Pseudomonas aeruginosa [20] = assay: Antibacterial activity against Pseudomonas aeruginosa M5200 clinical isolate expressing blaVIM and blaGES-1 gene by microdilution test; format: functional; in short: as §2
Staphylococcus aureus [21] = assay: Antibacterial activity against Staphylococcus aureus P28 clinical isolate expressing ermA gene by microdilution test; format: functional; in short: as §2
[22] = tested on: Staphylococcus epidermidis; assay: Antibacterial activity against Staphylococcus epidermidis M2931 by microdilution test; format: functional; in short: as §2
Staphylococcus aureus [23] = assay: Antibacterial activity against Staphylococcus aureus P204 clinical isolate expressing ermA gene by microdilution test; format: functional; in short: as §2
Klebsiella pneumoniae [24] = assay: Antibacterial activity against Klebsiella pneumoniae M9170 clinical isolate expressing blaOXA-GIII gene by microdilution test; format: functional; in short: as §1
Acinetobacter sp. [25] = assay: Antibacterial activity against Acinetobacter sp. M13523 clinical isolate expressing blaOXA-51 gene by microdilution test; format: functional; in short: as §1
[26] = tested on: Staphylococcus haemolyticus; assay: Antibacterial activity against Staphylococcus haemolyticus M2976 clinical isolate expressing mecA gene by microdilution test; format: functional; in short: as §2
Escherichia coli [27] = assay: Antibacterial activity against Escherichia coli M9209 clinical isolate expressing blaKPC-2 gene by microdilution test; format: functional; in short: as §1
Escherichia coli [28] = assay: Antibacterial activity against Escherichia coli M5306 clinical isolate expressing blaPER-2, blaCTX-M-2 and blaTEM-1 gene by microdilution test; format: functional; in short: as §1
Pseudomonas aeruginosa [29] = assay: Antibacterial activity against Pseudomonas aeruginosa M11005 clinical isolate expressing blaKPC-2 gene by microdilution test; format: functional; in short: as §1
Enterococcus faecalis [30] = assay: Antibacterial activity against Enterococcus faecalis M4449 clinical isolate expressing vanA gene by microdilution test; format: functional; in short: as §1
Enterococcus faecium [31] = assay: Antibacterial activity against Enterococcus faecium M2304 clinical isolate expressing vanA gene by microdilution test; format: functional; in short: as §1
Klebsiella pneumoniae [32] = assay: Antibacterial activity against Klebsiella pneumoniae M9375 clinical isolate expressing blaCTX-M-2, blaTEM-1 and blaSHV-1 gene by microdilution test; format: functional; in short: as §1
Klebsiella pneumoniae [33] = assay: Antibacterial activity against Klebsiella pneumoniae M13540 clinical isolate expressing blaKPC-2 gene by microdilution test; format: functional; in short: as §1
Escherichia coli [34] = assay: Antibacterial activity against Escherichia coli PCOS15 clinical isolate expressing blaPER-2 and blaTEM-1 gene by microdilution test; format: functional; in short: as §1
Staphylococcus aureus [35] = assay: Antibacterial activity against Staphylococcus aureus M6794 clinical isolate expressing mecA gene by microdilution test; format: functional; in short: as §2
Enterococcus gallinarum = assay: Antibacterial activity against Enterococcus gallinarum M2685 clinical isolate expressing vanC1 and vanA gene by microdilution test; format: functional; in short: as §1
Enterococcus faecalis [36] = assay: Antibacterial activity against Enterococcus faecalis M6534 clinical isolate expressing vanB gene by microdilution test; format: functional; in short: as §1
[37] = tested on: Staphylococcus epidermidis; assay: Antibacterial activity against Staphylococcus epidermidis M2923 by microdilution test; format: functional; in short: as §2
Pseudomonas aeruginosa [38] = assay: Antibacterial activity against Pseudomonas aeruginosa M5470 by microdilution test; format: functional; in short: as §2
Klebsiella pneumoniae [39] = assay: Antibacterial activity against Klebsiella pneumoniae M5825 clinical isolate expressing blaGES-3 and blaCTX-M-2 gene by microdilution test; format: functional; in short: as §1
Staphylococcus aureus [40] = assay: Antibacterial activity against Staphylococcus aureus M6820 clinical isolate expressing mecA gene by microdilution test; format: functional; in short: as §2
Staphylococcus aureus [41] = assay: Antibacterial activity against Staphylococcus aureus M6276 clinical isolate expressing ermA and lnuA gene by microdilution test; format: functional; in short: as §2
[42] = Toxicity in human RBC assessed as hemolytic activity relative to control; format: cell-based, Erythrocyte; details: red blood cells (RBC), read-out: Activity
In short: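 Heparinized human whole blood diluted 3x in PBS and centrifuged 10 min at 1500 rpm, repeated three times. Cells resuspended to 10% (v/v), then diluted to about 0.5% (v/v). Peptides added at various concentrations for 30 min at 37 °C. Supernatant absorbance read at 550 nm. Lysis calculated against buffer (0%) and water (100%). Readings taken in triplicate and averaged.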

Acinetobacter sp. [43] = assay: Antibacterial activity against Acinetobacter sp. M9665 clinical isolate expressing blaOXA-51 gene by microdilution test; format: functional; in short: as §1
Klebsiella pneumoniae [44] = assay: Antibacterial activity against Klebsiella pneumoniae M9491 clinical isolate expressing blaMOX gene by microdilution test; format: functional; in short: as §1
Staphylococcus warneri = assay: Antibacterial activity against Staphylococcus warneri M6823 clinical isolate expressing mecA gene by microdilution test; format: functional; in short: as §2
Acinetobacter sp. [45] = assay: Antibacterial activity against Acinetobacter sp. M5179 clinical isolate expressing blaOXA-51 gene by microdilution test; format: functional; in short: as §1
Staphylococcus aureus [46] = assay: Antibacterial activity against Staphylococcus aureus M4046 clinical isolate expressing mecA gene by microdilution test; format: functional; in short: as §2

MIC90 (Klebsiella pneumoniae [1]): 128 µg/mL
MIC90 [2]: 8 µg/mL
MIC90 (Escherichia coli [3]): 32 µg/mL
MIC90 (Pseudomonas aeruginosa [4]): 64 µg/mL
MIC90 (Staphylococcus aureus [5]): 32 µg/mL
MIC90 (Acinetobacter sp. [6]): 64 µg/mL
MIC90 (Enterococcus faecalis [7]): 128 µg/mL
MIC90 (Klebsiella pneumoniae [8]): 32 µg/mL
MIC90 (Acinetobacter sp. [9]): 64 µg/mL
MIC90 (Staphylococcus aureus [10]): 64 µg/mL
MIC90 (Escherichia coli [11]): 64 µg/mL
MIC90 (Acinetobacter sp. [12]): 256 µg/mL
MIC90 (Klebsiella pneumoniae [13]): 64 µg/mL
MIC90 (Staphylococcus aureus [14]): 64 µg/mL
MIC90 (Pseudomonas aeruginosa [15]): 64 µg/mL
MIC90 [16]: 8 µg/mL
MIC90 (Enterococcus faecium [17]): 16 µg/mL
MIC90 (Staphylococcus cohnii): 8 µg/mL
MIC90 (Acinetobacter sp. [18]): 64 µg/mL
MIC90 (Enterococcus faecalis [19]): 128 µg/mL
MIC90 (Pseudomonas aeruginosa [20]): 64 µg/mL
MIC90 (Staphylococcus aureus [21]): 64 µg/mL
MIC90 [22]: 8 µg/mL
MIC90 (Staphylococcus aureus [23]): 32 µg/mL
MIC90 (Klebsiella pneumoniae [24]): 64 µg/mL
MIC90 (Acinetobacter sp. [25]): 64 µg/mL
MIC90 (Escherichia coli [27]): 128 µg/mL
MIC90 (Escherichia coli [28]): 64 µg/mL
MIC90 (Pseudomonas aeruginosa [29]): 128 µg/mL
MIC90 (Enterococcus faecalis [30]): 128 µg/mL
MIC90 (Enterococcus faecium [31]): 8 µg/mL
MIC90 (Klebsiella pneumoniae [32]): 16 µg/mL
MIC90 (Klebsiella pneumoniae [33]): 64 µg/mL
MIC90 (Escherichia coli [34]): 64 µg/mL
MIC90 (Staphylococcus aureus [35]): 64 µg/mL
MIC90 (Enterococcus gallinarum): 16 µg/mL
MIC90 (Enterococcus faecalis [36]): 256 µg/mL
MIC90 [37]: 16 µg/mL
MIC90 (Pseudomonas aeruginosa [38]): 64 µg/mL
MIC90 (Klebsiella pneumoniae [39]): 32 µg/mL
MIC90 (Staphylococcus aureus [40]): 64 µg/mL
MIC90 (Staphylococcus aureus [41]): 64 µg/mL
MIC90 (Acinetobacter sp. [43]): 128 µg/mL
MIC90 (Klebsiella pneumoniae [44]): 64 µg/mL
MIC90 (Staphylococcus warneri): 8 µg/mL
MIC90 (Acinetobacter sp. [45]): 64 µg/mL
MIC90 (Staphylococcus aureus [46]): 32 µg/mL
Substance: H-RIVQRIKKWLLKWKKLGY-NH2
MIC90 [26]: 8 µg/mL
hemolysis [42]: 9.5%
